One may read the IC50 as the concentration that inhibits the measured activity by half. For orientation: inhibition means the change of the read-out against control, counted positive when it falls. Low values mean a response near the control, high ones a response far below the control. In general, EC50 refers to the concentration giving half of the maximal effect.

Experimental findings from ChEMBL document CHEMBL4387722 are described below.

SMILES strings stand for the structures.

Assay [1] deals with T1, Phosphotyrosine protein phosphatase (Mycobacterium tuberculosis, UniProt A0A045ISB3).
T1 sequence (A0A045ISB3 whole entry): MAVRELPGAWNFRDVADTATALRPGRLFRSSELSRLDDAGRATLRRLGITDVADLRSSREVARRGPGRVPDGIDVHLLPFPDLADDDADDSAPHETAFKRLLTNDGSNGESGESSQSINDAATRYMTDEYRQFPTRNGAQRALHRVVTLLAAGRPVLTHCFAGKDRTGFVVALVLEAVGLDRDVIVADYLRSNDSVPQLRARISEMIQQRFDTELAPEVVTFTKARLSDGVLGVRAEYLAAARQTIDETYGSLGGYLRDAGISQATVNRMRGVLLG
The assay can be described thus: Inhibition of Mycobacterium tuberculosis His-tagged PtpB expressed in Escherichia coli Rosetta 2 (DE3) using pNPP as substrate after 30 mins by spectrophotometric method.

For assay [2], the target named is T2, Tyrosine-protein phosphatase non-receptor type 1 (Homo sapiens, UniProt P18031).
T2 sequence (P18031 whole entry): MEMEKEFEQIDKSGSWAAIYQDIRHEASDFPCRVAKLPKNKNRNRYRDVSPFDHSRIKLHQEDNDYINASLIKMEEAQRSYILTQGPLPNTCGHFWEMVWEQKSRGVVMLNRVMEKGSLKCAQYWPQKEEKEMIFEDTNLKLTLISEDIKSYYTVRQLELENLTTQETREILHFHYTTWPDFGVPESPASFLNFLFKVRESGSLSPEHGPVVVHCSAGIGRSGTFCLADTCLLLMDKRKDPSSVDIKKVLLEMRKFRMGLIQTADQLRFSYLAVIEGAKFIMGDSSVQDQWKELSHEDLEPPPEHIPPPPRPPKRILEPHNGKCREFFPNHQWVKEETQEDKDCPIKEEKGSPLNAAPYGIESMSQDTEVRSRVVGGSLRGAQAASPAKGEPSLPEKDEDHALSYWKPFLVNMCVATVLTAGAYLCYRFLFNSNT
Briefly: Inhibition of human PTPN1 expressed in Escherichia coli Rosetta 2 (DE3) using pNPP as substrate after 45 mins by spectrophotometric method.

The target of assay [3] is T3, Tyrosine-protein phosphatase non-receptor type 2 (Homo sapiens, UniProt P17706).
T3 sequence (P17706 whole entry): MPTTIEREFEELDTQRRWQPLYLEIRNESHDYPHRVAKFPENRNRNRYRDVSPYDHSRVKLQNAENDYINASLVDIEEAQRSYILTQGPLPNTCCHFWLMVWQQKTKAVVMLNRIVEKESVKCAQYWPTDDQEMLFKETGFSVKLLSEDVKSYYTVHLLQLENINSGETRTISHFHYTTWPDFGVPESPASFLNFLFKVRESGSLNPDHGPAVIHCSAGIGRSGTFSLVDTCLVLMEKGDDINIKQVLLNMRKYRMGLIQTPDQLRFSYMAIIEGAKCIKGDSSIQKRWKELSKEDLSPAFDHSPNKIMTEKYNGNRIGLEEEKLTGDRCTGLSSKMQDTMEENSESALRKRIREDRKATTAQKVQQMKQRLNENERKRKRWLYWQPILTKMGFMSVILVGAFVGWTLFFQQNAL
Briefly: Inhibition of human PTPN2 expressed in Escherichia coli Rosetta 2 (DE3) using pNPP as substrate after 45 mins by spectrophotometric method.

Assay [4] deals with T4, Tyrosine-protein phosphatase non-receptor type 5 (Homo sapiens, UniProt P54829).
T4 sequence (P54829 whole entry): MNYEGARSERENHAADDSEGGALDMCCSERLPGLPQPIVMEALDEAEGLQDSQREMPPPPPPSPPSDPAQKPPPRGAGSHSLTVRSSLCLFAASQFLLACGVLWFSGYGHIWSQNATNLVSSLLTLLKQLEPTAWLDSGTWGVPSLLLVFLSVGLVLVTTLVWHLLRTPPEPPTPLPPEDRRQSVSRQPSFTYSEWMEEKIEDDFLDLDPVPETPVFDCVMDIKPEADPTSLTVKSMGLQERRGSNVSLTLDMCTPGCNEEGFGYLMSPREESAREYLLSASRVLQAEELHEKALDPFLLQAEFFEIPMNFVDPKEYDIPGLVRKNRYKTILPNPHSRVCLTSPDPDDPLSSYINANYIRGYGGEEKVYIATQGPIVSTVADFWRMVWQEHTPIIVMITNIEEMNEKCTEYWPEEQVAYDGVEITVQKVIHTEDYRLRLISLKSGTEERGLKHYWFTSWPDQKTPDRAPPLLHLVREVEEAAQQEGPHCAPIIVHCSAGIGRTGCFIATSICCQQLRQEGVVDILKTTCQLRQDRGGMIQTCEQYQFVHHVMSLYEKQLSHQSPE
Briefly: Inhibition of human PTPN5 expressed in Escherichia coli Rosetta 2 (DE3) using pNPP as substrate after 45 mins by spectrophotometric method.

Assay [5] has as its system Mycobacterium tuberculosis. The assay can be described thus: Antitubercular activity against Mycobacterium tuberculosis H37Rv after 5 days at 200 uM relative to control. In kind it is functional. The settings on record: 120 h. In short, it runs like this: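 M. tuberculosis grown in liquid culture with compound at a fixed 200 μM for 5 days. Growth inhibition expressed as percent of control.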

In assay [6] the test system is Mycobacterium tuberculosis. Briefly: Antitubercular activity against Mycobacterium tuberculosis H37Rv after 5 days. In kind it is functional, organism-based. The settings on record: 120 h.
For assay [7], the target named is E. coli GroEL/ES (Escherichia coli, UniProt P0A6F5). The assay can be described thus: Inhibition of Escherichia coli GroEL expressed in Escherichia coliDH5alpha/Escherichia coli GroES expressed in Escherichia coli BL21 (DE3) assessed as reduction in GroEL/GroES-mediated denatured pig heart mitochondrial MDH refolding by measuring MDH enzyme activity using sodium mesoxalate as substrate after 20 to 40 mins by spectrometric analysis.

In assay [8] the target is HSP60/HSP10 (Homo sapiens, UniProt P10809). Briefly: Inhibition of human HSP60 expressed in Escherichia coli Rosetta 2(DE3)/human HSP10 expressed in Escherichia coli Rosetta 2(DE3) pLysS cells assessed as reduction in HSP60/HSP10-mediated denatured pig heart mitochondrial MDH refolding by measuring MDH enzyme activity using sodium mesoxalate as substrate after 40 to 60 mins by spectrometric analysis.

The nature of assay [9]: Selectivity index, ratio of IC50 for human PTPN1 to IC50 for Mycobacterium tuberculosis PtpB.
A short description of assay [10]: Selectivity ratio of IC50 for inhibition of human HSP60 expressed in Escherichia coli Rosetta 2(DE3)/human HSP10 expressed in Rosetta 2(DE3) pLysS cells to IC50 for inhibition of Escherichia coli GroEL expressed in Escherichia coli DH5alpha/Escherichia coli GroES expressed in Escherichia coli BL21 (DE3). The method, boiled down: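 Ratio of IC50s from two analogous chaperonin-mediated refolding assays: human HSP60/10 and E. coli GroEL/ES each refold denatured malate dehydrogenase (dMDH). Refolding is followed through the recovered MDH enzymatic activity in a coupled read-out. IC50s come from dose-response testing. GroEL subunits are at 700 nM in the GroEL/ES assay.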

Sequence of E. coli GroEL/ES (P0A6F5 whole entry, looked up): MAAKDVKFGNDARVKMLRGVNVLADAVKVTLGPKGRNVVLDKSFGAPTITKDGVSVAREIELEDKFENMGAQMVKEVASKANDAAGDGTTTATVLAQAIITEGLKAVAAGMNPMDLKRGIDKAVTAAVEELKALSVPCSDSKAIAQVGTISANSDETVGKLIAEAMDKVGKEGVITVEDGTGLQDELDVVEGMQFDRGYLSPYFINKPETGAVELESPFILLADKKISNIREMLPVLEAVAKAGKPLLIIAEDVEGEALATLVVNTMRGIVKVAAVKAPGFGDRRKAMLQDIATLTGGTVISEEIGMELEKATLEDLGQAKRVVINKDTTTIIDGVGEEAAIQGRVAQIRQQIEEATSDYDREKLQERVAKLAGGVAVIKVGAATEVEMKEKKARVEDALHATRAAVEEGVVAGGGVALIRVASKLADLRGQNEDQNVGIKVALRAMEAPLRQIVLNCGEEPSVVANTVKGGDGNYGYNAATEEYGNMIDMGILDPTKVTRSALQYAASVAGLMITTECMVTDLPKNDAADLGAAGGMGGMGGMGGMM
Sequence of HSP60/HSP10 (P10809 whole entry): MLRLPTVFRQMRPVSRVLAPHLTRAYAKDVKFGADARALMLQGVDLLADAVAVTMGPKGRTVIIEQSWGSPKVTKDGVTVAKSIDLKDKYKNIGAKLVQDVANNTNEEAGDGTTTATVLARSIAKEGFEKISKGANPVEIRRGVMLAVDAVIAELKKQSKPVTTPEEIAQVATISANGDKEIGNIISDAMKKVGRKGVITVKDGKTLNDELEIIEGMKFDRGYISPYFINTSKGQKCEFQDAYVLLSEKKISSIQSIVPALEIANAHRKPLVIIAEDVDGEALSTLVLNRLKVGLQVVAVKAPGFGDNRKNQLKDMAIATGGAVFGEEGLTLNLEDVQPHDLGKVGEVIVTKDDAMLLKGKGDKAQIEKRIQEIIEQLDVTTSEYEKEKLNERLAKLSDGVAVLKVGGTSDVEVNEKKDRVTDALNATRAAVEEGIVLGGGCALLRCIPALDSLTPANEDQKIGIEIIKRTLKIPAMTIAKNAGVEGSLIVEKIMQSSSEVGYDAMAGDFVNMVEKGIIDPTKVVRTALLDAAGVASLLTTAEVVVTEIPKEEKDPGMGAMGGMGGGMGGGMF
Sequence of HSP60/HSP10 (P61604 whole entry, further chain): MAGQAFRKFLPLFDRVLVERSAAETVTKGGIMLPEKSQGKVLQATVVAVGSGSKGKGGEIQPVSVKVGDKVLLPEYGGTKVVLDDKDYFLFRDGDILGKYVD

Take `N#Cc1ccc(S(=O)(=O)Nc2ccc(-c3nc4cc(NS(=O)(=O)c5ccc(C#N)cc5)ccc4o3)cc2)cc1`: the IC50 worked out at 12 µM in assay [1]; 37 µM in assay [2]; 35 µM in assay [3]; 27 µM in assay [4]; 35 µM in assay [7]; 49 µM in assay [8]. Moreover, the inhibition at 200 µM in assay [5] is 95%. This compound gave an EC50 in [6] of 43 µM. The Ratio IC50 in assay [9] was 2.3; in [10], 1.4.

Consider `O=S(=O)(Nc1ccc(-c2nc3cc(NS(=O)(=O)c4cccs4)ccc3o2)cc1)c1cccs1`, for which the IC50 in [1] came to 12 µM; in assay [2], 31 µM; in [3], 41 µM; in assay [4] it was 33 µM; in assay [7], 5.5 µM; in assay [8], 40 µM. In assay [5], this compound returned an inhibition at 200 µM of 59%. This compound also had an EC50 in assay [6] of 34 µM. For the same compound, the figures for the Ratio IC50 in assay [9] and in assay [10] were 2.6 and 7.3, respectively.
